pIC50: −log10 of the molar value. Activity calls are given as the source filed them. No cut-off for these calls is given here.
Tests used:
[1] = Cytotoxicity against human HeLaS3 cells after 24 to 72 hrs by MTT assay; format: functional, cell-based; conditions: HeLa S3
Summary of the method: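 Growth inhibition of HeLa S-3 cells measured by MTT assay; IC50 taken as the drug concentration inhibiting cell growth by 50%. Values are mean ± S.D. of four independent experiments, each run in triplicate.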

[2] = Cell cycle arrest in human HeLaS3 cells assessed as accumulation at G1 phase at 150 nM after 12 hrs using propidium iodide staining by flow cytometry (reference value: 56.42%); conditions: HeLa S3
Homo sapiens [3] = organism: Homo sapiens; assay: Binding affinity to enolase in human HeLaS3 whole cell extract by MALDI/TOF-MS nalaysis
[4] = Cell cycle arrest in human HeLaS3 cells assessed as accumulation at G2/M phase at 150 nM after 48 hrs using propidium iodide staining by flow cytometry (reference value: 22.45%); conditions: HeLa S3
[5] = Cell cycle arrest in human HeLaS3 cells assessed as accumulation at G1 phase at 150 nM after 36 hrs using propidium iodide staining by flow cytometry (reference value: 56.42%); conditions: HeLa S3
[6] = Cell cycle arrest in human HeLaS3 cells assessed as accumulation at G2/M phase at 150 nM after 24 hrs using propidium iodide staining by flow cytometry (reference value: 22.45%); conditions: HeLa S3
HeLa S3 [7] = assay: Induction of apoptosis in human HeLaS3 cells assessed as increase of activated caspase 3 level by Western blot analysis; format: functional, cell-based; conditions: TDE = time-dependent effect
Summary of the method: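 Cleaved caspase-3 detected by Western blot of HeLa S-3 cell extracts after 6, 12, 24 or 48 h treatment; untreated extract as control, β-actin as loading control.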

[8] = Cell cycle arrest in human HeLaS3 cells assessed as accumulation at S phase at 150 nM after 12 hrs using propidium iodide staining by flow cytometry (reference value: 19.62%); conditions: HeLa S3
[9] = Cell cycle arrest in human HeLaS3 cells assessed as accumulation at G1 phase at 150 nM after 48 hrs using propidium iodide staining by flow cytometry (reference value: 56.42%); conditions: HeLa S3
[10] = Cell cycle arrest in human HeLaS3 cells assessed as accumulation at S phase at 150 nM after 24 hrs using propidium iodide staining by flow cytometry (reference value: 19.62%); conditions: HeLa S3
[11] = Cell cycle arrest in human HeLaS3 cells assessed as accumulation at G2/M phase at 150 nM after 36 hrs using propidium iodide staining by flow cytometry (reference value: 22.45%); conditions: HeLa S3
HeLa S3 [12] = assay: Induction of apoptosis in human HeLaS3 cells assessed as chromatin condensation at 150 to 1000 nM after 48 hrs using Hoechst 33342 staining by confocal laser microscopic analysis; format: functional, cell-based
Summary of the method: (§1)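 HeLa S-3 cells treated with 0, 150, 300 or 1000 nM for 48 h, then nuclei stained with Hoechst 33342 and examined by fluorescence microscopy for chromatin condensation and fragmented nuclei.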

[13] = Cell cycle arrest in human HeLaS3 cells assessed as accumulation at S phase at 150 nM after 36 hrs using propidium iodide staining by flow cytometry (reference value: 19.62%); conditions: HeLa S3
[14] = Cell cycle arrest in human HeLaS3 cells assessed as accumulation at sub-G1 phase at 150 nM after 12 hrs using propidium iodide staining by flow cytometry (reference value: 1.51%); conditions: HeLa S3
HeLa S3 [15] = assay: Induction of apoptosis in human HeLaS3 cells assessed as fragmented nuclei at 150 to 1000 nM after 48 hrs using Hoechst 33342 staining by confocal laser microscopic analysis; format: functional, cell-based; summary of the method: as §1
HeLa S3 [16] = assay: Induction of apoptosis in human HeLaS3 cells assessed as DNA fragmentation at 150 to 1000 nM after 48 hrs by electrophoresis analysis; format: functional, cell-based
Summary of the method: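 HeLa S-3 cells exposed to 0–1000 nM for 48 h; genomic DNA extracted and run on a 2% agarose gel next to a 100 bp ladder to look for fragmentation.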

[17] = Cell cycle arrest in human HeLaS3 cells assessed as accumulation at G2/M phase at 150 nM after 12 hrs using propidium iodide staining by flow cytometry (reference value: 22.45%); conditions: HeLa S3
[18] = Cell cycle arrest in human HeLaS3 cells assessed as accumulation at sub-G1 phase at 150 nM after 24 hrs using propidium iodide staining by flow cytometry (reference value: 1.51%); conditions: HeLa S3
[19] = Cell cycle arrest in human HeLaS3 cells assessed as accumulation at sub-G1 phase at 150 nM after 48 hrs using propidium iodide staining by flow cytometry (reference value: 1.51%); conditions: HeLa S3
[20] = Cell cycle arrest in human HeLaS3 cells assessed as accumulation at G1 phase at 150 nM after 24 hrs using propidium iodide staining by flow cytometry (reference value: 56.42%); conditions: HeLa S3
[21] = Cell cycle arrest in human HeLaS3 cells assessed as accumulation at S phase at 150 nM after 48 hrs using propidium iodide staining by flow cytometry (reference value: 19.62%); conditions: HeLa S3
[22] = Cell cycle arrest in human HeLaS3 cells assessed as accumulation at sub-G1 phase at 150 nM after 36 hrs using propidium iodide staining by flow cytometry (reference value: 1.51%); conditions: HeLa S3
Homo sapiens [23] = organism: Homo sapiens; assay: Binding affinity to alpha-tubulin in human HeLaS3 whole cell extract by MALDI/TOF-MS nalaysis

COc1ccc(CNc2nccc3c2[nH]c2ccccc23)cc1
pIC50 [1]: 4.66

Clc1ccccc1CNc1cc2c(cn1)[nH]c1ccccc12
pIC50 [1]: 6.00

Clc1cccc(CNc2nccc3c2[nH]c2ccccc23)c1
pIC50 [1]: 4.70

Cc1ccc(CNc2cc3c(cn2)[nH]c2ccccc23)cc1
pIC50 [1]: 5.21

Clc1ccc(CNc2nccc3c2[nH]c2ccccc23)cc1
pIC50 [1]: 4.74

c1ccc(-c2ccccc2CNc2cc3c(cn2)[nH]c2ccccc23)cc1
pIC50 [1]: 5.52

COc1cccc(CNc2cc3c(cn2)[nH]c2ccccc23)c1OC
pIC50 [1]: 5.49

Oc1cccc(CNc2cc3c(cn2)[nH]c2ccccc23)c1
pIC50 [1]: 6.04

Oc1ccccc1CNc1nccc2c1[nH]c1ccccc12
pIC50 [1]: 4.72

c1ccc(Oc2cccc(CNc3nccc4c3[nH]c3ccccc34)c2)cc1
pIC50 [1]: 5.64

COc1cccc(CNc2nccc3c2[nH]c2ccccc23)c1
pIC50 [1]: 4.62

c1ccc(Oc2cccc(CNc3cc4c(cn3)[nH]c3ccccc34)c2)cc1
Activity [2]: 8.4%
Activity (Homo sapiens [3]): Active
pIC50 [1]: 7.13
Activity [4]: 9.52%
Activity [5]: 19%
Activity [6]: 30%
Activity (HeLa S3 [7]): tde
Activity [8]: 15.4%
Activity [9]: 18.4%
Activity [10]: 15.9%
Activity [11]: 19.2%
Activity (HeLa S3 [12]): Active
Activity [13]: 15.6%
Activity [14]: 9.72%
Activity (HeLa S3 [15]): Active
Activity (HeLa S3 [16]): Active
Activity [17]: 65.9%
Activity [18]: 32.7%
Activity [19]: 50.1%
Activity [20]: 21.2%
Activity [21]: 20.2%
Activity [22]: 43.5%
Activity (Homo sapiens [23]): Active

COc1ccc(CNc2cc3c(cn2)[nH]c2ccccc23)cc1OC
pIC50 [1]: < 4.00

O=[N+]([O-])c1ccccc1CNc1cc2c(cn1)[nH]c1ccccc12
pIC50 [1]: 4.85

Cc1ccc(CNc2nccc3c2[nH]c2ccccc23)cc1
pIC50 [1]: 4.59

COc1cccc(OC)c1CNc1cc2c(cn1)[nH]c1ccccc12
pIC50 [1]: 5.64

COc1cccc(CNc2cc3c(cn2)[nH]c2ccccc23)c1
pIC50 [1]: 6.10

c1ccc(-c2ccc(CNc3cc4c(cn3)[nH]c3ccccc34)cc2)cc1
pIC50 [1]: < 4.52

Clc1ccccc1CNc1nccc2c1[nH]c1ccccc12
pIC50 [1]: 4.72

COc1cc(CNc2cc3c(cn2)[nH]c2ccccc23)cc(OC)c1
pIC50 [1]: 5.77

Cc1cccc(CNc2nccc3c2[nH]c2ccccc23)c1
pIC50 [1]: 4.66

FC(F)(F)c1ccccc1CNc1cc2c(cn1)[nH]c1ccccc12
pIC50 [1]: 5.17

COc1ccc(CNc2cc3c(cn2)[nH]c2ccccc23)c(OC)c1
pIC50 [1]: 5.32

Cc1ccccc1CNc1nccc2c1[nH]c1ccccc12
pIC50 [1]: 4.89

Oc1ccc(CNc2cc3c(cn2)[nH]c2ccccc23)cc1
pIC50 [1]: 5.77

COc1ccc(CNc2cc3c(cn2)[nH]c2ccccc23)cc1
pIC50 [1]: 4.70

c1ccc(CNc2cc3c(cn2)[nH]c2ccccc23)cc1
pIC50 [1]: 6.96

FC(F)(F)c1ccc(CNc2cc3c(cn2)[nH]c2ccccc23)cc1
pIC50 [1]: 4.33

FC(F)(F)c1cccc(CNc2cc3c(cn2)[nH]c2ccccc23)c1
pIC50 [1]: 5.51

c1ccc(Oc2ccc(CNc3cc4c(cn3)[nH]c3ccccc34)cc2)cc1
pIC50 [1]: 5.92

Cc1ccccc1CNc1cc2c(cn1)[nH]c1ccccc12
pIC50 [1]: 6.52

Clc1cccc(CNc2cc3c(cn2)[nH]c2ccccc23)c1
pIC50 [1]: 6.08

COc1ccccc1CNc1nccc2c1[nH]c1ccccc12
pIC50 [1]: 4.82

Oc1ccccc1CNc1cc2c(cn1)[nH]c1ccccc12
pIC50 [1]: 4.55

COc1cc(CNc2cc3c(cn2)[nH]c2ccccc23)cc(OC)c1OC
pIC50 [1]: 6.66

c1ccc(CNc2nccc3c2[nH]c2ccccc23)cc1
pIC50 [1]: 4.62

COc1ccc(CNc2cc3c(cn2)[nH]c2ccccc23)c(OC)c1OC
pIC50 [1]: 5.40

c1ccc(COc2cccc(CNc3cc4c(cn3)[nH]c3ccccc34)c2)cc1
pIC50 [1]: 6.42

O=[N+]([O-])c1cccc(CNc2cc3c(cn2)[nH]c2ccccc23)c1
pIC50 [1]: < 4.52

Clc1ccc(CNc2nccc3c2[nH]c2ccccc23)cc1Cl
pIC50 [1]: 4.70

COc1ccc(OC)c(CNc2cc3c(cn2)[nH]c2ccccc23)c1
pIC50 [1]: 5.21

c1ccc(Oc2ccc(CNc3nccc4c3[nH]c3ccccc34)cc2)cc1
pIC50 [1]: 4.82

COc1ccccc1CNc1cc2c(cn1)[nH]c1ccccc12
pIC50 [1]: 6.10

Cc1cccc(CNc2cc3c(cn2)[nH]c2ccccc23)c1
pIC50 [1]: 6.68

Clc1ccc(CNc2cc3c(cn2)[nH]c2ccccc23)cc1
pIC50 [1]: 5.21
